The record followed here is ChEMBL document CHEMBL2150921, “Synthesis, structure-activity relationships, and docking studies of N-phenylarylformamide derivatives (PAFAs) as non-nucleoside HIV reverse transcriptase inhibitors” (Eur J Med Chem, 2012).

A word on the CC50: it is the concentration that lowers cell viability or growth by half. One may read the EC50 as the concentration needed to bring the measured effect to its halfway point.

The first data set deals with C8166. Briefly: Cytotoxicity against human C8166 cells assessed as decrease in cell viability by MTT assay. It is filed as functional.
Conditions: not given
Put shortly: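 Uninfected C8166 cells exposed to compound; viability read by MTT colorimetric assay at A570/630. CC50, the concentration reducing viable cells by 50%, taken from dose-response curve. Mean of at least two separate experiments.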
(Tetrazolium dyes change colour on reduction, which living cells bring about.)
Turning to `Cc1cc(S(N)(=O)=O)ccc1NC(=O)COc1ccc(Cl)cc1NC(=O)c1cccc(Cl)c1`, the CC50 was 59.7 µM.
Consider `Cc1cc(S(N)(=O)=O)ccc1NC(=O)COc1ccc(Cl)cc1NC(=O)c1ccccc1`, for which the CC50 worked out at 207 µM.
Same read-out and setting: for `Cc1cc(S(N)(=O)=O)ccc1NC(=O)COc1ccc(Cl)cc1NC(=O)c1ccccc1C` the value was 67.3 µM; for `Cc1cccc(C(=O)Nc2cc(Cl)ccc2OCC(=O)Nc2ccc(S(N)(=O)=O)cc2C)c1`, 52.9 µM.
Same read-out and setting: the result for `Cc1ccc(C(=O)Nc2cc(Cl)ccc2OCC(=O)Nc2ccc(S(N)(=O)=O)cc2C)cc1` reads 54.2 µM; that for `Cc1cc(S(N)(=O)=O)ccc1NC(=O)COc1ccc(Cl)cc1NC(=O)c1cccc(F)c1`, 243 µM; that for `Cc1cc(S(N)(=O)=O)ccc1NC(=O)COc1ccc(Cl)cc1NC(=O)c1ccccc1[N+](=O)[O-]`, 54.8 µM.
On the same count and under the same terms, for `Cc1cc(S(N)(=O)=O)ccc1NC(=O)COc1ccc(Cl)cc1NC(=O)c1cccc([N+](=O)[O-])c1` the value was 58.8 µM.
Regarding `Cc1cc(S(N)(=O)=O)ccc1NC(=O)COc1ccc(Cl)cc1NC(=O)c1cccc(C(F)(F)F)c1`, the CC50 was found to be 124 µM.
Still for that read-out and setting: the result for `COc1ccc(C(=O)Nc2cc(Cl)ccc2OCC(=O)Nc2ccc(S(N)(=O)=O)cc2C)cc1` reads 69.5 µM; that for `Cc1ccc(C(=O)Nc2cc(Cl)ccc2OCC(=O)Nc2ccc(S(N)(=O)=O)cc2C)c(C)c1`, 47.6 µM.

In another data set the test system is Human immunodeficiency virus 1. Description: Antiviral activity against wild type HIV1 3B infected in human C8166 cells assessed as protection against virus-induced cytopathic effect after 3 days by syncytium reduction assay. It counts as functional, organism-based. The settings on record: Human immunodeficiency virus 1, 3B, C8166, 72 h. Put shortly: (§1)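 C8166 cells (4 × 10⁵/mL) infected at MOI 0.06 in presence of graded compound concentrations; AZT and GW678248 as drug controls. After 3 days culture, syncytia (multinucleated giant cells) counted under inverted microscope; EC50 taken as concentration blocking 50% syncytium formation. Mean of at least two separate experiments.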
For orientation: Protection from cytopathic effect is a common read-out in antiviral testing.
Take `Cc1cc(S(N)(=O)=O)ccc1NC(=O)COc1ccc(Cl)cc1NC(=O)c1cccc(Cl)c1`: the EC50 was found to be 0.00319 µM.
On to `Cc1cc(S(N)(=O)=O)ccc1NC(=O)COc1ccc(Cl)cc1NC(=O)c1ccccc1`, for which the EC50 amounted to 0.00367 µM.
Consider `Cc1cc(S(N)(=O)=O)ccc1NC(=O)COc1ccc(Cl)cc1NC(=O)c1ccccc1C`, for which the EC50 amounted to 0.0179 µM.
On the same count and under the same terms, for `Cc1cccc(C(=O)Nc2cc(Cl)ccc2OCC(=O)Nc2ccc(S(N)(=O)=O)cc2C)c1` the value was 0.00146 µM; for `Cc1ccc(C(=O)Nc2cc(Cl)ccc2OCC(=O)Nc2ccc(S(N)(=O)=O)cc2C)cc1`, 0.0051 µM; for `Cc1cc(S(N)(=O)=O)ccc1NC(=O)COc1ccc(Cl)cc1NC(=O)c1cccc(F)c1`, 0.00353 µM.
The same measure, in the same setting: the result for `Cc1cc(S(N)(=O)=O)ccc1NC(=O)COc1ccc(Cl)cc1NC(=O)c1ccccc1[N+](=O)[O-]` reads 0.0003 µM; that for `Cc1cc(S(N)(=O)=O)ccc1NC(=O)COc1ccc(Cl)cc1NC(=O)c1cccc([N+](=O)[O-])c1`, 0.00066 µM.
Still for that read-out and setting: the result for `Cc1cc(S(N)(=O)=O)ccc1NC(=O)COc1ccc(Cl)cc1NC(=O)c1cccc(C(F)(F)F)c1` reads 1.51 µM.
For `COc1ccc(C(=O)Nc2cc(Cl)ccc2OCC(=O)Nc2ccc(S(N)(=O)=O)cc2C)cc1`, the EC50 came to 0.204 µM.
For `Cc1ccc(C(=O)Nc2cc(Cl)ccc2OCC(=O)Nc2ccc(S(N)(=O)=O)cc2C)c(C)c1`, the concentration giving a half-maximal response (EC50) stood at 0.00056 µM.

In the next data set the test system is Human immunodeficiency virus 2. Description: Antiviral activity against HIV2 ROD infected in human C8166 cells assessed as protection against virus-induced cytopathic effect after 3 days by syncytium reduction assay. It counts as functional, organism-based. The note with it: Human immunodeficiency virus 2, ISOLATE ROD, C8166, 72 h. Put shortly: as §1
As to `Cc1cc(S(N)(=O)=O)ccc1NC(=O)COc1ccc(Cl)cc1NC(=O)c1cccc(Cl)c1`, the EC50 came out at 52.5 µM.
Still for that read-out and setting: the result for `Cc1cc(S(N)(=O)=O)ccc1NC(=O)COc1ccc(Cl)cc1NC(=O)c1ccccc1` reads 72.1 µM; that for `Cc1cc(S(N)(=O)=O)ccc1NC(=O)COc1ccc(Cl)cc1NC(=O)c1ccccc1C`, 55.5 µM; that for `Cc1cccc(C(=O)Nc2cc(Cl)ccc2OCC(=O)Nc2ccc(S(N)(=O)=O)cc2C)c1`, 29.6 µM.
On the same count and under the same terms, the result for `Cc1ccc(C(=O)Nc2cc(Cl)ccc2OCC(=O)Nc2ccc(S(N)(=O)=O)cc2C)cc1` reads 57.3 µM; that for `Cc1cc(S(N)(=O)=O)ccc1NC(=O)COc1ccc(Cl)cc1NC(=O)c1cccc(F)c1`, 186 µM.
Same read-out and setting: for `Cc1cc(S(N)(=O)=O)ccc1NC(=O)COc1ccc(Cl)cc1NC(=O)c1ccccc1[N+](=O)[O-]` the value was 11.8 µM; for `Cc1cc(S(N)(=O)=O)ccc1NC(=O)COc1ccc(Cl)cc1NC(=O)c1cccc([N+](=O)[O-])c1`, 36.1 µM; for `Cc1cc(S(N)(=O)=O)ccc1NC(=O)COc1ccc(Cl)cc1NC(=O)c1cccc(C(F)(F)F)c1`, 81.3 µM.
For the compound `COc1ccc(C(=O)Nc2cc(Cl)ccc2OCC(=O)Nc2ccc(S(N)(=O)=O)cc2C)cc1`, the EC50 was 58.8 µM.
Same read-out and setting: the result for `Cc1ccc(C(=O)Nc2cc(Cl)ccc2OCC(=O)Nc2ccc(S(N)(=O)=O)cc2C)c(C)c1` reads 41.4 µM.

For a further data set, the system named is Human immunodeficiency virus 1. Briefly: Antiviral activity against HIV1 A17 harbouring RT K103N/Y181C mutant infected in human C8166 cells assessed as protection against virus-induced cytopathic effect after 3 days by syncytium reduction assay. It counts as functional, organism-based. The settings on record: Human immunodeficiency virus 1, A17, C8166, 72 h. Put shortly:
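C8166 cells (4 × 10⁵/mL) infected at M.O.I 0.06 in the presence of various compound concentrations; cultured 3 days, syncytia (multinucleated giant cells) scored under inverted microscope; EC50 = concentration blocking syncytia formation by 50%. AZT and GW678248 as drug controls. Mean of at least two separate experiments.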
For `Cc1cc(S(N)(=O)=O)ccc1NC(=O)COc1ccc(Cl)cc1NC(=O)c1cccc(Cl)c1`, the EC50 is 1.49 µM.
On the same count and under the same terms, for `Cc1cc(S(N)(=O)=O)ccc1NC(=O)COc1ccc(Cl)cc1NC(=O)c1ccccc1` the value was 1.59 µM; for `Cc1cc(S(N)(=O)=O)ccc1NC(=O)COc1ccc(Cl)cc1NC(=O)c1ccccc1C`, 2.29 µM.
Still for that read-out and setting: the result for `Cc1cccc(C(=O)Nc2cc(Cl)ccc2OCC(=O)Nc2ccc(S(N)(=O)=O)cc2C)c1` reads 0.46 µM; that for `Cc1ccc(C(=O)Nc2cc(Cl)ccc2OCC(=O)Nc2ccc(S(N)(=O)=O)cc2C)cc1`, 0.93 µM; that for `Cc1cc(S(N)(=O)=O)ccc1NC(=O)COc1ccc(Cl)cc1NC(=O)c1cccc(F)c1`, 1.02 µM.
The same measure, in the same setting: the result for `Cc1cc(S(N)(=O)=O)ccc1NC(=O)COc1ccc(Cl)cc1NC(=O)c1ccccc1[N+](=O)[O-]` reads 0.29 µM; that for `Cc1cc(S(N)(=O)=O)ccc1NC(=O)COc1ccc(Cl)cc1NC(=O)c1cccc([N+](=O)[O-])c1`, 0.46 µM; that for `Cc1cc(S(N)(=O)=O)ccc1NC(=O)COc1ccc(Cl)cc1NC(=O)c1cccc(C(F)(F)F)c1`, 52.9 µM.
Take `COc1ccc(C(=O)Nc2cc(Cl)ccc2OCC(=O)Nc2ccc(S(N)(=O)=O)cc2C)cc1`: the EC50 came out at 18.1 µM.
`Cc1ccc(C(=O)Nc2cc(Cl)ccc2OCC(=O)Nc2ccc(S(N)(=O)=O)cc2C)c(C)c1`: the concentration giving a half-maximal response (EC50) is 0.09 µM.

Test system in another data set: not listed separately
Briefly: Therapeutic index, ratio of CC50 for human C8166 cells to EC50 for wild type HIV1 3B infected in human C8166 cells. The note with it: C8166 cells infected with wild type HIV1 3B, read-out: Ratio CC50/EC50. It is filed as cell-based. Put shortly: (§2)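 CC50 from MTT assay on uninfected C8166 cells (A570/630, dose-response curve, 50% viable cell reduction) divided by EC50 from 3-day syncytium reduction assay in C8166 cells (4 × 10⁵/mL) infected at M.O.I 0.06; syncytia scored microscopically. Values are means of at least two separate experiments.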
On to `Cc1cc(S(N)(=O)=O)ccc1NC(=O)COc1ccc(Cl)cc1NC(=O)c1cccc(Cl)c1`, for which the selectivity ratio was found to be 18700.
The same measure, in the same setting: for `Cc1cc(S(N)(=O)=O)ccc1NC(=O)COc1ccc(Cl)cc1NC(=O)c1ccccc1` the value was 56500.
On to `Cc1cc(S(N)(=O)=O)ccc1NC(=O)COc1ccc(Cl)cc1NC(=O)c1ccccc1C`, for which the selectivity ratio is 3750.
On the same count and under the same terms, the result for `Cc1cccc(C(=O)Nc2cc(Cl)ccc2OCC(=O)Nc2ccc(S(N)(=O)=O)cc2C)c1` reads 36200; that for `Cc1ccc(C(=O)Nc2cc(Cl)ccc2OCC(=O)Nc2ccc(S(N)(=O)=O)cc2C)cc1`, 10600; that for `Cc1cc(S(N)(=O)=O)ccc1NC(=O)COc1ccc(Cl)cc1NC(=O)c1cccc(F)c1`, 68800.
For the compound `Cc1cc(S(N)(=O)=O)ccc1NC(=O)COc1ccc(Cl)cc1NC(=O)c1ccccc1[N+](=O)[O-]`, the selectivity ratio worked out at 185000.
Still for that read-out and setting: the result for `Cc1cc(S(N)(=O)=O)ccc1NC(=O)COc1ccc(Cl)cc1NC(=O)c1cccc([N+](=O)[O-])c1` reads 89400.
Still for that read-out and setting: for `Cc1cc(S(N)(=O)=O)ccc1NC(=O)COc1ccc(Cl)cc1NC(=O)c1cccc(C(F)(F)F)c1` the value was 82.
Same read-out and setting: the result for `COc1ccc(C(=O)Nc2cc(Cl)ccc2OCC(=O)Nc2ccc(S(N)(=O)=O)cc2C)cc1` reads 340; that for `Cc1ccc(C(=O)Nc2cc(Cl)ccc2OCC(=O)Nc2ccc(S(N)(=O)=O)cc2C)c(C)c1`, 85300.

Test system in a further data set: not listed separately
Briefly: Therapeutic index, ratio of CC50 for human C8166 cells to EC50 for HIV1 A17 harbouring RT K103N/Y181C mutant infected in human C8166 cells. It is filed as cell-based. The note with it: read-out: Ratio CC50/EC50. The gist of the method:
as §2
Regarding `Cc1cc(S(N)(=O)=O)ccc1NC(=O)COc1ccc(Cl)cc1NC(=O)c1cccc(Cl)c1`, the selectivity ratio was 39.9.
With `Cc1cc(S(N)(=O)=O)ccc1NC(=O)COc1ccc(Cl)cc1NC(=O)c1ccccc1`, the selectivity ratio was 130.
Still for that read-out and setting: for `Cc1cc(S(N)(=O)=O)ccc1NC(=O)COc1ccc(Cl)cc1NC(=O)c1ccccc1C` the value was 29.4; for `Cc1cccc(C(=O)Nc2cc(Cl)ccc2OCC(=O)Nc2ccc(S(N)(=O)=O)cc2C)c1`, 115; for `Cc1ccc(C(=O)Nc2cc(Cl)ccc2OCC(=O)Nc2ccc(S(N)(=O)=O)cc2C)cc1`, 58.2.
On the same count and under the same terms, the result for `Cc1cc(S(N)(=O)=O)ccc1NC(=O)COc1ccc(Cl)cc1NC(=O)c1cccc(F)c1` reads 239.
The same measure, in the same setting: the result for `Cc1cc(S(N)(=O)=O)ccc1NC(=O)COc1ccc(Cl)cc1NC(=O)c1ccccc1[N+](=O)[O-]` reads 188; that for `Cc1cc(S(N)(=O)=O)ccc1NC(=O)COc1ccc(Cl)cc1NC(=O)c1cccc([N+](=O)[O-])c1`, 128; that for `Cc1cc(S(N)(=O)=O)ccc1NC(=O)COc1ccc(Cl)cc1NC(=O)c1cccc(C(F)(F)F)c1`, 2.34.
With `COc1ccc(C(=O)Nc2cc(Cl)ccc2OCC(=O)Nc2ccc(S(N)(=O)=O)cc2C)cc1`, the selectivity ratio was 3.85.
On the same count and under the same terms, for `Cc1ccc(C(=O)Nc2cc(Cl)ccc2OCC(=O)Nc2ccc(S(N)(=O)=O)cc2C)c(C)c1` the value was 543.
